Assay results published in publication PMC2670241 (Journal of neurochemistry, 2009).

What was measured:
MOR32-11 = MOR32-11 (Mus musculus, UniProt Q8VF06); format: cell-based; details: for activation / activation at 3 µM / activation at 10 µM / activation at 30 µM: read-out: Response normalized to the response of the same oocyte to 100 μM nonanoic acid
MOR40-4 (S83) = details: ref Malnic et al., 1999; cited from earlier work
MOR23-1 = MOR23-1 (Mus musculus, UniProt Q8VG01); format: cell-based; details: read-out: Response normalized to the response of the same oocyte to 100 μM nonanoic acid
MOR174-9 (mOR-EG) [1] = molecular target: T1, MOR174-9 (mOR-EG) (Mus musculus, UniProt Q920P2); format: cell-based; details: each at 100 μM, 15 sec application
T1 sequence (Q920P2 1-313): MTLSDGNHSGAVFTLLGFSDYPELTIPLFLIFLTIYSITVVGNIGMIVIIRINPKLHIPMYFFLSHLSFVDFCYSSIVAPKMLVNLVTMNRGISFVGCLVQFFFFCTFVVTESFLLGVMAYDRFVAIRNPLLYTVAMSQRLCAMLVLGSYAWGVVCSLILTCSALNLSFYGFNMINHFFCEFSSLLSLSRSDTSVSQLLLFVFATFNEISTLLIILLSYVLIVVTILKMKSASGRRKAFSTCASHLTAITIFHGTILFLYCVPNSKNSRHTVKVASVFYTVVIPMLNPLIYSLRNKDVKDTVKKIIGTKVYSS

[2] = test system: oocytes expressing Gαolf and CFTR, but no receptor; assay: Control oocytes expressing Gαolf and CFTR, but no receptor; format: cell-based, Xenopus laevis; details: 100 μM, 15 sec application
In short: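 Xenopus oocytes were defolliculated with collagenase B for 2 h at room temperature and injected with human Gαolf (10 ng) and CFTR (1 ng) cRNA in 23 nl water, with no receptor. Under voltage clamp in ND96 (pH 7.5), test compounds from 1 M DMSO stocks, diluted in ND96, were applied for 15 sec. 1 mM IBMX served as receptor-independent CFTR activator. Read-out was current.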

MOR174-9 (mOR-EG) [3] = molecular target: T1, MOR174-9 (mOR-EG); details: ref Abaffy et al., 2006; cited from earlier work

Chain of MOR32-11 (Q8VF06 1-312): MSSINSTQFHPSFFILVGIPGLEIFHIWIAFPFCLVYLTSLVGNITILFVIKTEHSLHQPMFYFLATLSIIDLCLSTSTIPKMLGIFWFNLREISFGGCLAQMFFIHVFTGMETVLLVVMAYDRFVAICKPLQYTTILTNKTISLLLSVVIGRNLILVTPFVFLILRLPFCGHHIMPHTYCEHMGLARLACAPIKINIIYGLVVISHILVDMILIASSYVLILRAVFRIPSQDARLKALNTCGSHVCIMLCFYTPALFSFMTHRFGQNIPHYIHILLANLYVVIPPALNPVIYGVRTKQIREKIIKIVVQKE

activation (MOR32-11)	activation (MOR23-1)	activation at 3 µM (MOR32-11)	activation at 10 µM (MOR32-11)	activation at 30 µM (MOR32-11)	SMILES	other results
6 ± 2%	0%				O=C(O)CCCCCCCCCCCBr [12-Bromo-dodecanoic acid]	
25 ± 3%	0%	0%	0%	0%	CCCCCCCCCCCC=O [Dodecanal]	
					C=CCc1ccc(O)c(OC)c1 [eugenol]	Response of MOR174-9 to odorant (MOR174-9 (mOR-EG) [1]): responds; Response of oocytes expressing Gαolf and CFTR, but no receptor [2]: do not respond
32 ± 6%	0%	0%	0%	0%	CCCCCCCCC=O [Nonanal]	
					COc1cc(C=O)ccc1O [vanillin]	Response of MOR174-9 to odorant (MOR174-9 (mOR-EG) [1]): responds; Response of oocytes expressing Gαolf and CFTR, but no receptor [2]: do not respond
98 ± 22%	0%	0%	0%	26 ± 8%	CCCCCCCCCCC(=O)O [Undecanoic acid]	
16 ± 3%	0%	0%	0%	0%	CCCCCCCCCCC=O [Undecanal]	
					CC(C)=CCC/C(C)=C/CO [geraniol]	Response of MOR174-9 to odorant (MOR174-9 (mOR-EG) [1]): does not respond
					CCCCCCCCCO [nonanol]	Response of MOR40-4 (S83) to odorant (previously shown) (MOR40-4 (S83)): respond
35 ± 6%	64 ± 10%	0%	13 ± 5%	40 ± 12%	CCCCCCC(=O)O [Heptanoic acid]	Saturation of dose-response at MOR32-11 (MOR32-11; up to a concentration of 1 mM, data not shown): failed to saturate; activation at 3 µM (MOR23-1): 0%; activation at 10 µM (MOR23-1): 10 ± 3%; activation at 30 µM (MOR23-1): 17 ± 4%
60 ± 4%	0%	0%	0%	0%	O=C(O)CCCCCCCCCBr [10-Bromo-decanoic acid, 10-bromodecanoic acid]	
0%	61 ± 7%				O=C(O)CCCCCBr [6-Bromo-hexanoic acid, 6-bromohexanoic acid]	activation at 3 µM (MOR23-1): 0%; activation at 10 µM (MOR23-1): 0%; activation at 30 µM (MOR23-1): 22 ± 6%
		0%	0%	0%	CCCCCCCCCCCC(=O)O [Dodecanoic acid]	
					CCCCO [butanol]	Response of MOR174-9 to odorant (MOR174-9 (mOR-EG) [1]): does not respond
					C=C(C)[C@@H]1CC=C(C)C(=O)C1 [(−) carvone]	Response of MOR174-9 to odorant (MOR174-9 (mOR-EG) [1]): does not respond
0%	0%				O=C(O)CCCCCCCCCC(=O)O [Undecanedioic acid]	
0%	100 ± 6%				CCCCCCCCO [Octanol]	activation at 10 µM (MOR23-1): 23 ± 2%; activation at 30 µM (MOR23-1): 68 ± 13%
6 ± 2%	0%				CCCCCCCCCCCO [Undecanol]	
					C/C=C/c1ccc(OC)c(OC)c1 [methylisoeugenol]	Antagonism of the response to eugenol of MOR174-9 expressed in oocytes (MOR174-9 (mOR-EG) [3]): can antagonize
27 ± 10%	0%	0%	0%	0%	O=C(O)CCCCCCCCCCBr [11-Bromo-undecanoic acid]	
					COc1ccccc1O [guaiacol]	Response of MOR174-9 to odorant (MOR174-9 (mOR-EG) [1]): does not respond
					CCOc1cc(C=O)ccc1O [ethyl vanillin]	Response of MOR174-9 to odorant (MOR174-9 (mOR-EG) [1]): responds; Response of oocytes expressing Gαolf and CFTR, but no receptor [2]: do not respond
22 ± 6%	198 ± 27%	0%	0%	0%	CCCCCCCC=O [Octanal]	activation at 3 µM (MOR23-1): 35 ± 5%; activation at 10 µM (MOR23-1): 76 ± 13%; activation at 30 µM (MOR23-1): 107 ± 7%
					C=C(C)[C@H]1CC=C(C)C(=O)C1 [(+) carvone]	Response of MOR174-9 to odorant (MOR174-9 (mOR-EG) [1]): does not respond
23 ± 5%	0%	0%	0%	0%	CCCCCCCCCC=O [Decanal]	
122 ± 8%	0%	0%	13 ± 3%	0%	CCCCCCCCCC(=O)O [Decanoic acid]	

SMILES	activation (MOR32-11)	activation (MOR23-1)	activation at 3 µM (MOR32-11)	activation at 10 µM (MOR32-11)	activation at 30 µM (MOR32-11)	other results
O=C(O)CCCCCCCBr [8-Bromo-octanoic acid, 8-bromooctanoic acid]	0%	32 ± 6%				Response of MOR40-4 (S83) to odorant (previously shown) (MOR40-4 (S83)): respond; activation at 3 µM (MOR23-1): 0%; activation at 10 µM (MOR23-1): 0%; activation at 30 µM (MOR23-1): 43 ± 8%
CCCCCCCC(=O)O [Octanoic acid]	76 ± 6%	178 ± 29%	0%	27 ± 7%	83 ± 14%	Response of MOR40-4 (S83) to odorant (previously shown) (MOR40-4 (S83)): respond; activation at 3 µM (MOR23-1): 70 ± 11%; activation at 10 µM (MOR23-1): 112 ± 17%; activation at 30 µM (MOR23-1): 158 ± 12%
CCCCCCCCC(=O)O [Nonanoic acid]	100%	100%	0%	25 ± 4%	61 ± 8%	Response of MOR40-4 (S83) to odorant (previously shown) (MOR40-4 (S83)): respond; activation at 3 µM (MOR23-1): 0%; activation at 10 µM (MOR23-1): 11 ± 4%; activation at 30 µM (MOR23-1): 48 ± 8%
